This note sets out measurements from ChEMBL document CHEMBL1255276, “Reliability of the WIDERYST susceptibility testing system for detection of in vitro antifungal resistance in yeasts” (2008).

In brackets after ≈: the same amount, converted by molar mass.

What all share (format): functional
Assay [1] concerns Pichia kudriavzevii. Description: Antifungal activity against Candida krusei ATCC 6258 by AFST-EUCAST method. An outline of the steps: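 AFST-EUCAST microdilution standard for fermentative yeasts (document 7.1). The medium was RPMI 1640 with 2% glucose in flat-bottomed plates, and the inoculum was 10^5 CFU/ml. Endpoints were read spectrophotometrically at 24 and 48 h. The MIC was the lowest concentration giving ≥90% growth reduction versus the drug-free control for AMB, or a 50% OD reduction for 5FC and azoles. Run as a quality-control strain in each set.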

Assay [2] concerns Pichia kudriavzevii. Description: Antifungal activity against Candida krusei ATCC 6258 by CLSI M27-A2 microdilution method.
For assay [3], the system named is Pichia kudriavzevii. Description: Antifungal activity against Candida krusei ATCC 6258 by WIDERYST method.
Assay [4] has as its system Candida parapsilosis. The assay can be described thus: Antifungal activity against Candida parapsilosis ATCC 22019 by AFST-EUCAST method. Conditions: Lodderomyces parapsilosis. An outline of the steps:
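Microdilution per AFST-EUCAST 7.1, with the strain run as a quality control in each set. RPMI 1640 plus 2% glucose, inoculum 10^5 CFU/ml, flat-bottomed plates. Read spectrophotometrically at 24 and 48 h. MIC endpoint is the lowest concentration giving ≥90% growth reduction versus the drug-free control for AMB, and 50% OD reduction for 5FC and azoles.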

For assay [5], the system named is Candida parapsilosis. Description: Antifungal activity against Candida parapsilosis ATCC 22019 by CLSI M27-A2 microdilution method. Conditions: Lodderomyces parapsilosis. Background: Dilution methods test growth across graded concentrations, often in twofold steps.
The test system of assay [6] is Candida parapsilosis. The assay can be described thus: Antifungal activity against Candida parapsilosis ATCC 22019 by WIDERYST method. To be noted: Lodderomyces parapsilosis. The method in brief:
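Commercial 96-well panels with lyophilized drugs, the strain serving as a quality control. Ranges: FLC and 5FC 128–0.06 µg/ml; AMB, ITC, VRC and KTC 8–0.004 µg/ml. Inoculum 1 x 10^5 to 5 x 10^5 CFU/ml, 35°C, 24 h, no CO2, plus 24 h if no growth. Video-image read; MIC is 90% (AMB) or 50% (others) growth reduction versus the positive control.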

As usually defined, the MIC is the least concentration at which growth counts as inhibited. A higher MIC goes with weaker potency. Turning to `OC(Cn1cncn1)(Cn1cncn1)c1ccc(F)cc1F` [FLUCONAZOLE], the MIC in assay [1] is 8 µg/mL (≈ 26.1 µM); in assay [2], 16 µg/mL (≈ 52.2 µM); in assay [3] it was 8 µg/mL (≈ 26.1 µM); in assay [4], 1 µg/mL (≈ 3.27 µM); in assay [5] it was 1 µg/mL (≈ 3.27 µM); in assay [6], 0.5 µg/mL (≈ 1.63 µM).
On to `Nc1nc(=O)[nH]cc1F` [FLUCYTOSINE], for which the MIC in assay [1] turned out to be 1 µg/mL (≈ 7.75 µM); in assay [2], 4 µg/mL (≈ 31 µM); in assay [3], 2 µg/mL (≈ 15.5 µM); in assay [4] it was 0.12 µg/mL (≈ 0.93 µM); in assay [5] it was 0.12 µg/mL (≈ 0.93 µM); in assay [6] it was 0.06 µg/mL (≈ 0.465 µM).
As to `C[C@@H](c1ncncc1F)[C@](O)(Cn1cncn1)c1ccc(F)cc1F` [VORICONAZOLE], the minimum inhibitory concentration (MIC) in assay [1] came out at 0.06 µg/mL (≈ 0.172 µM); in assay [2], 0.06 µg/mL (≈ 0.172 µM); in assay [3] it was 0.06 µg/mL (≈ 0.172 µM); in assay [4], 0.03 µg/mL (≈ 0.0859 µM); in assay [5], 0.03 µg/mL (≈ 0.0859 µM); in assay [6], 0.01 µg/mL (≈ 0.0286 µM).
For the compound `CCC(C)n1ncn(-c2ccc(N3CCN(c4ccc(OCC5COC(Cn6cncn6)(c6ccc(Cl)cc6Cl)O5)cc4)CC3)cc2)c1=O` (stereo unspecified) [ITRACONAZOLE], the MIC in assay [1] amounted to 0.06 µg/mL (≈ 0.085 µM); in assay [2], 0.12 µg/mL (≈ 0.17 µM); in assay [3], 0.06 µg/mL (≈ 0.085 µM); in assay [4], 0.03 µg/mL (≈ 0.0425 µM); in assay [5] it was 0.12 µg/mL (≈ 0.17 µM); in assay [6], 0.03 µg/mL (≈ 0.0425 µM).
`C[C@@H]1[C@H](O)[C@@H](C)/C=C/C=C/C=C/C=C/C=C/C=C/C=C/[C@H](O[C@@H]2O[C@H](C)[C@@H](O)[C@H](N)[C@@H]2O)C[C@@H]2O[C@](O)(C[C@@H](O)C[C@@H](O)[C@H](O)CC[C@@H](O)C[C@@H](O)CC(=O)O[C@H]1C)C[C@H](O)[C@H]2C(=O)O` [AMPHOTERICIN B]: the MIC in assay [1] was 0.12 µg/mL (≈ 0.13 µM); in assay [2] it was 0.5 µg/mL (≈ 0.541 µM); in assay [3], 0.12 µg/mL (≈ 0.13 µM); in assay [4], 0.12 µg/mL (≈ 0.13 µM); in assay [5], 0.25 µg/mL (≈ 0.271 µM); in assay [6], 0.06 µg/mL (≈ 0.0649 µM).
For `CC(=O)N1CCN(c2ccc(OCC3COC(Cn4ccnc4)(c4ccc(Cl)cc4Cl)O3)cc2)CC1` (stereo unspecified) [KETOCONAZOLE], the MIC in assay [1] turned out to be 0.06 µg/mL (≈ 0.113 µM); in assay [2], 0.12 µg/mL (≈ 0.226 µM); in assay [3], 0.12 µg/mL (≈ 0.226 µM); in assay [4] it was 0.01 µg/mL (≈ 0.0188 µM); in assay [5], 0.03 µg/mL (≈ 0.0565 µM); in assay [6] it was 0.01 µg/mL (≈ 0.0188 µM).
